“Also recorded” adds a separate entry of the source. One block for each compound: values may come before it.
Experiments:
[1] = tested on: HT-1080 transplanted tumors (CD13 positive expression); experiment: T1WI MRI of HT-1080 tumor-bearing mice, T/NT ratio; assay type: in vivo, human fibrosarcoma in BALB/c nude mice
[2] = tested on: HT-29 transplanted tumors (CD13 negative expression); experiment: T1WI MRI of HT-29 tumor-bearing mice, T/NT ratio; assay type: in vivo, human colorectal adenocarcinoma in BALB/c nude mice
[3] = proton relaxivity measurement; assay type: physicochemical; settings: 128 MHz, 298 K
[4] = tested on: HT-29 transplanted tumors; experiment: tumor size on transverse MRI, HT-29; assay type: in vivo, human colorectal adenocarcinoma in BALB/c nude mice
[5] = tested on: HT-1080 transplanted tumors; experiment: tumor size on transverse MRI, HT-1080; assay type: in vivo, human fibrosarcoma in BALB/c nude mice
Summary of the method: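 8-week BALB/c nude mice (~25 g, SPF) bore right-axillary HT-1080 xenografts from 5 × 10^6 cells. At ~1 cm, mice got Gd-labeled probe (200 µg i.p.) and 3.0T T1WI MRI with a small-animal coil (TR 200 ms, TE 2.46 ms, 3 mm slices). Test compound was then given at 0.5 mg/kg/day i.p. for 7 days, with repeat MRI on day 8. Groups were compared by one-way ANOVA.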

APN/CD13 = experiment: immunohistochemistry of APN/CD13 expression in HT-1080 transplanted tumors; assay type: in vivo, human fibrosarcoma in BALB/c nude mice; settings: ubenimex 0.5 mg/kg/day i.p., one week / 7 days
Summary of the method: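 HT-1080 cells, grown in DMEM with 10% FBS at 37 °C and 5% CO2, were inoculated at 5 × 10^6 cells into the right axilla of 8-week BALB/c nude mice. Tumors reached about 1 cm. Test compound was given at 0.5 mg/kg/day i.p. for 7 days. After the day-8 MRI, tumors were harvested, formaldehyde-fixed for 48 h, paraffin-embedded, cut at 5 μm and immunostained for APN/CD13.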

CD13 receptor = CD13 receptor (Homo sapiens, UniProt P15144); experiment: competitive cell binding assay; settings: HT-1080 cells, 0.01 to 60.00 µM
CD13 receptor, sequence (P15144 whole entry): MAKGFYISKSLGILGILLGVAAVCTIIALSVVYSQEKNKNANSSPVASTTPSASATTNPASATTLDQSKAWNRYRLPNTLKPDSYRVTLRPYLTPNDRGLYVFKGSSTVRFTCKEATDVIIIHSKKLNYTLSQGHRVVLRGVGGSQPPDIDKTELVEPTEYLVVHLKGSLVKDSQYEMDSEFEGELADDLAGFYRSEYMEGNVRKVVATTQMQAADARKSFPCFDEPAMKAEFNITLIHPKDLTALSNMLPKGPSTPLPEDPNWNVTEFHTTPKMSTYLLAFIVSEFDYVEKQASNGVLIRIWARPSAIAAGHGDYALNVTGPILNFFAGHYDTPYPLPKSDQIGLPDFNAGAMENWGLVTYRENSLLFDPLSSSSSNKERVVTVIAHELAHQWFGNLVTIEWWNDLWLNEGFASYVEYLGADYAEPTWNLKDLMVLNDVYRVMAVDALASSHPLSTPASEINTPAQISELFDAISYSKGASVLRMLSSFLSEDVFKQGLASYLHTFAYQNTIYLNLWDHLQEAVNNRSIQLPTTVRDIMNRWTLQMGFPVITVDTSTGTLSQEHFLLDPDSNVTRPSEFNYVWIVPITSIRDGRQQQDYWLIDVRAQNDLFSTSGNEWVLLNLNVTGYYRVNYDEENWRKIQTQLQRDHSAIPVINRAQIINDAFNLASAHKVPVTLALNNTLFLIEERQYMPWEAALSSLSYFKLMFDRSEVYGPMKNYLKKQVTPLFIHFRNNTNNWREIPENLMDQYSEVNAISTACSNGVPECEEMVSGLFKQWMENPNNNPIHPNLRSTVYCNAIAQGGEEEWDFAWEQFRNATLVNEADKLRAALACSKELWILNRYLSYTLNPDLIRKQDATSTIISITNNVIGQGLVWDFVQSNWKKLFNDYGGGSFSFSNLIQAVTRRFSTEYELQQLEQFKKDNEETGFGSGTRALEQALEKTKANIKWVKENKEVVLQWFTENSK

time of peak T/NT value post-injection ([1]; HT-1080 xenografts, i.p. injection, T/NT value-time curve): 1 h
time of peak T/NT value post-injection ([2]; HT-29 xenografts, i.p. injection, T/NT value-time curve): 1 h
proton relaxivity R1 [3]: 4.0 mM^− 1S^− 1
Compound: O=C([O-])CN1CCN(CC(=O)[O-])CCN(CC(=O)O)CCN(CC(=O)[O-])CC1.[Gd+3] [Gd-DOTA]
T/NT of HT-1080 xenografts (treated or untreated) compared with HT-29 xenografts ([1]; Gd-DOTA, 1 h post-injection): no significant difference in T/NT values
tumor signal intensity on T1WI ([1]; HT-1080 xenograft, intraperitoneal injection, before treatment): high signal intensity
tumor signal intensity on T1WI ([2]; HT-29 xenograft, intraperitoneal injection, before treatment): high signal intensity

Compound: CC(C)C[C@H](NC(=O)[C@@H](O)[C@H](N)Cc1ccccc1)C(=O)O [ubenimex]
sum of the long and short diameters of the tumor, after one week ([4]; HT-29, after one week, P = 0.001 vs before): 3.5 ± 0.2 cm
sum of the long and short diameters of the tumor, before ([4]; HT-29, before, P = 0.001 vs after one week): 2.9 ± 0.1 cm
change in T/NT ratio after treatment ([1]; ubenimex 0.5 mg/kg/day i.p., 7 days, MRI on the 8th day): decreased significantly
change of tumor size (sum of long and short diameters) ([5]; 7 days of ubenimex treatment): not changing significantly
sum of the long and short diameters of the tumor, before treatment ([5]; HT-1080, n = 5, before ubenimex, P = 0.39 before vs after): 3.1 ± 0.1 cm
expression of APN/CD13 in HT-1080 grafts after treatment (APN/CD13): decreased significantly; also recorded: markedly reduced

Compound: DOTA-G3CNGRC
inhibition of 99mTc-DOTA-G3CNGRC binding to the CD13 receptor (CD13 receptor): inhibited by DOTA-G3CNGRC in a dose-dependent manner

From paper PMC12215967 (Scientific Reports, 2025)
